Laboratory results: ChEMBL document CHEMBL1125559, “Analogues of platelet activating factor. 7. Bis-aryl amide and bis-aryl urea receptor antagonists of PAF” (J Med Chem, 1992)

Tests used:
Oryctolagus cuniculus [1] = species: Oryctolagus cuniculus; experiment: Concentration required to inhibit PAF (5*10e-8 M) induced platelet aggregation in rabbit platelet rich plasma(PRP) by 50%; type: functional, organism-based
Procedure, shortened: (§1)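 Rabbit PRP came from blood spun at 800 rpm for 15 min at room temperature, with platelet counts of 350 000–550 000/µL. PRP was equilibrated 1–2 min at 37 °C in an aggregometer. It was preincubated 5 min with test compound (final 10^-8 to 10^-5 M; methanol stock diluted in saline) or saline, then challenged with L-C16-PAF. IC50 was taken from concentration–response curves of aggregation magnitude and averaged over separate determinations.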

Mus musculus [2] = experiment: Compound was evaluated for PAF-induced lethality in mouse (intraperitoneally at a dose of 1.0 mg/kg in saline 0.5 hr before lethal intravenous PAF challenge 75-150 mg/kg); type: ADME, organism-based; design: dose 1 mg/kg, route intraperitoneal; settings: in vivo
Procedure, shortened: (§2)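 Female Swiss-Webster mice (20-25 g) received test compound ip in saline (10 mL/Kg); controls got saline alone. The PAF dose was chosen daily from small pilot groups. Survival was scored at 1.5 h and recorded as dead/total.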

Mus musculus [3] = experiment: Compound was evaluated for PAF-induced lethality in mouse (intraperitoneally at a dose of 1.0 mg/kg in saline 0.5 h before lethal intravenous PAF challenge 75-150 mg/kg); 12/14; type: ADME, organism-based; design: dose 1 mg/kg; settings: in vivo; procedure, shortened: as §2
Mus musculus [4] = experiment: Compound was evaluated for PAF-induced lethality in mouse (intraperitoneally at a dose of 1.0 mg/kg in saline 0.5 hr before lethal intravenous PAF challenge 75-150 mg/kg); 5/12; type: ADME, organism-based; design: dose 1 mg/kg, route intravenous; settings: in vivo; procedure, shortened: as §2
Oryctolagus cuniculus [5] = species: Oryctolagus cuniculus; experiment: Concentration required to inhibit PAF (5*10e-8 M) induced platelet aggregation in rabbit platelet rich plasma(PRP) by 50% at 10 uM; type: functional
Mus musculus [6] = experiment: Compound was evaluated for PAF-induced lethality in mouse (intraperitoneally at a dose of 1.0 mg/kg in saline 0.5 hr before lethal intravenous PAF challenge 75-150 mg/kg); 2/10; type: ADME, organism-based; design: dose 1 mg/kg; settings: in vivo; procedure, shortened: as §2
Mus musculus [7] = experiment: Compound was evaluated for PAF-induced lethality in mouse (intraperitoneally at a dose of 1.0 mg/kg in saline 0.5 hr before lethal intravenous PAF challenge 75-150 mg/kg); 16/27; type: ADME, organism-based; design: dose 1 mg/kg; settings: in vivo; procedure, shortened: as §2
Mus musculus [8] = experiment: Compound was evaluated number of mouse dead out of total (intraperitoneally at a dose of 1.0 mg/kg in saline 0.5 hr before lethal intravenous PAF challenge 75-150 mg/kg); 6/12; type: ADME, organism-based; design: dose 1 mg/kg, route intravenous; settings: in vivo; procedure, shortened: as §2
Oryctolagus cuniculus [9] = species: Oryctolagus cuniculus; experiment: Concentration required to inhibit PAF (5*10e-7 M) induced platelet aggregation in rabbit platelet rich plasma(PRP) by 50%; type: functional, organism-based; procedure, shortened: as §1
Mus musculus [10] = experiment: Compound was evaluated for PAF-induced lethality in mouse (intraperitoneally at a dose of 1.0 mg/kg in saline 0.5 hr before lethal intravenous PAF challenge 75-150 mg/kg); 11/13; type: ADME, organism-based; design: dose 1 mg/kg; settings: in vivo; procedure, shortened: as §2
Mus musculus [11] = experiment: Compound was evaluated for PAF-induced lethality in mouse (intraperitoneally at a dose of 1.0 mg/kg in saline 0.5 hr before lethal intravenous PAF challenge 75-150 mg/kg); 11/14; type: ADME, organism-based; design: dose 1 mg/kg; settings: in vivo; procedure, shortened: as §2
Oryctolagus cuniculus [12] = species: Oryctolagus cuniculus; experiment: Concentration required to inhibit PAF (5*10e-8 M) induced platelet aggregation in rabbit platelet rich plasma(PRP) by 50% at 10 uM; NI= No inhibition; type: functional, organism-based
Mus musculus [13] = experiment: Compound was evaluated for PAF-induced lethality in mouse (intraperitoneally at a dose of 1.0 mg/kg in saline 0.5 hr before lethal intravenous PAF challenge 75-150 mg/kg); 14/24; type: ADME, organism-based; design: dose 1 mg/kg; settings: in vivo; procedure, shortened: as §2
Mus musculus [14] = experiment: Compound was evaluated for PAF-induced lethality in mouse (intraperitoneally at a dose of 1.0 mg/kg in saline 0.5 hr before lethal intravenous PAF challenge 75-150 mg/kg); 9/24; type: ADME, organism-based; design: dose 1 mg/kg; settings: in vivo; procedure, shortened: as §2
Mus musculus [15] = experiment: Compound was evaluated for PAF-induced lethality in mouse (intraperitoneally at a dose of 1.0 mg/kg in saline 0.5 hr before lethal intravenous PAF challenge 75-150 mg/kg); 8/12; type: ADME, organism-based; design: dose 1 mg/kg, route intravenous; settings: in vivo; procedure, shortened: as §2

For `Cc1nnc2n1-c1sc(CCC(=O)N3CCOCC3)cc1C(c1ccccc1Cl)=NC2` [APAFANT], the IC50 (Oryctolagus cuniculus [1]) was 340 nM.
In the case of `CCCCCCCCCCCCCCOc1cc(CN(C(C)=O)c2cccc(C[n+]3csc(C)c3)c2)ccc1C.[Br-]`, the Lethality (Mus musculus [2]) is reported as 86%, the Dead/total (Mus musculus [3]) is reported as 12 and the IC50 (Oryctolagus cuniculus [1]) is reported as 6700 nM.
With `CCCCCCCCCCCCCCOc1ccc(CNC(=O)c2cccc(C[n+]3csc(C)c3)c2)cc1C(C)(C)C` the IC50 (Oryctolagus cuniculus [1]) was 3500 nM.
Work on `CCCCCCCCCCCCCCOc1ccc(NC(=O)c2cccc(C[n+]3csc(C)c3)c2)cc1` yielded an IC50 (Oryctolagus cuniculus [1]) of 2700 nM.
Molecule `CCCCCCCCCCCCCCOc1ccc(CNc2cccc(C[n+]3csc(C)c3)c2)cc1.[Br-]` has a Lethality (Mus musculus [2]) of 42%, a Dead/total (Mus musculus [4]) of 5 and an IC50 (Oryctolagus cuniculus [1]) of 7100 nM.
For `CCCCCCCCCCCCCCOc1cc(CNC(=O)c2cccc(C[n+]3csc(C)c3)c2)cc(OC)c1.[Br-]`, the Inhibition (Oryctolagus cuniculus [5]) was 43%.
With `CCCCCCCCCCCCCCOc1c(C)cccc1CN(C(C)=O)c1cccc(C[n+]2csc(C)c2)c1.[Br-]` the Dead/total (Mus musculus [6]) was 2, the Lethality (Mus musculus [2]) was 20% and the IC50 (Oryctolagus cuniculus [1]) was 3200 nM.
With `CCCCCCCCCCCCCCOc1ccc(OC)cc1CN(C(C)=O)c1cccc(C[n+]2csc(C)c2)c1.[Br-]` the Dead/total (Mus musculus [7]) was 16, the Lethality (Mus musculus [2]) was 59% and the IC50 (Oryctolagus cuniculus [1]) was 320 nM.
With `CCCCCCCCCCCCOc1ccc(CC(=O)Nc2cccc(C[n+]3csc(C)c3)c2)cc1.[Br-]` the Lethality (Mus musculus [2]) was 55%, the Dead/total (Mus musculus [8]) was 6 and the IC50 (Oryctolagus cuniculus [1]) was 2900 nM.
`CCCCCCCCCCCCCCOc1ccc(CCN(C(C)=O)c2cccc(C[n+]3csc(C)c3)c2)cc1` gave an IC50 (Oryctolagus cuniculus [9]) of 4300 nM.
In the case of `CCCCCCCCCCCCCCCCOc1ccc(OCC(=O)Nc2ccccc2C[n+]2csc(C)c2)cc1`, the IC50 (Oryctolagus cuniculus [1]) is reported as 11200 nM.
Molecule `CCCCCCCCCCCCCCOc1c(CN(C(C)=O)c2cccc(C[n+]3csc(C)c3)c2)cccc1OC.[Br-]` has a Dead/total (Mus musculus [10]) of 11, a Lethality (Mus musculus [2]) of 85% and an IC50 (Oryctolagus cuniculus [1]) of 2500 nM.
With `CCCCCCCCCCCCCCOc1ccc(CNC(=O)c2cccc(C[n+]3csc(C)c3)c2)cc1` the IC50 (Oryctolagus cuniculus [1]) was 400 nM.
`CCCCCCCCCCCCCCOc1ccc(CN(C(C)=O)c2ccc(C[n+]3csc(C)c3)cc2)cc1` gave an IC50 (Oryctolagus cuniculus [1]) of 2100 nM.
`CCCCCCCCCCCCCCOc1ccc(CN(C(=O)CCC)c2cccc(C[n+]3csc(C)c3)c2)cc1.[Br-]` was tested, and the Dead/total (Mus musculus [11]) was 11, the Lethality (Mus musculus [2]) was 79% and the IC50 (Oryctolagus cuniculus [1]) was 260 nM.
In the case of `CCCCCCCCCCCCCCCCOc1ccc(CC(=O)Nc2cccc(C[n+]3csc(C)c3)c2)cc1`, the IC50 (Oryctolagus cuniculus [1]) is reported as 5300 nM.
In the case of `CCCCCCCCCCCCCCOc1ccc(CC(=O)Nc2ccccc2C[n+]2csc(C)c2)cc1.[Br-]`, the IC50 (Oryctolagus cuniculus [12]) is reported as “Not Active”.
`CCCCCCCCCCCCCCOc1cccc(CC(=O)Nc2ccccc2C[n+]2csc(C)c2)c1.[Br-]` was tested, and the Inhibition (Oryctolagus cuniculus [5]) was 23%.
Molecule `CCCCCCCCCCCCCCOc1ccc(CCCN(C(C)=O)c2cccc(C[n+]3csc(C)c3)c2)cc1.[Br-]` has a Lethality (Mus musculus [2]) of 58%, a Dead/total (Mus musculus [13]) of 14 and an IC50 (Oryctolagus cuniculus [1]) of 3100 nM.
With `CCCCCCCCCCCCCCOc1ccc(CN(C(C)=O)c2cccc(C[n+]3csc(C)c3)c2)cc1OC` the IC50 (Oryctolagus cuniculus [1]) was 320 nM.
`CCCCCCCCCCCCCCOc1ccc(CN(C(C)=O)c2cccc(C[n+]3csc(C)c3)c2)cc1.[Br-]` showed a Lethality (Mus musculus [2]) of 38%, an IC50 (Oryctolagus cuniculus [1]) of 260 nM and a Dead/total (Mus musculus [14]) of 9.
For `CCCCCCCCCCCCCCOc1c(C)cc(CN(C(C)=O)c2cccc(C[n+]3csc(C)c3)c2)cc1C`, the IC50 (Oryctolagus cuniculus [1]) was 710 nM.
With `CCCCCCCCCCCCCCOc1ccc(CC(=O)Nc2ccc(C[n+]3csc(C)c3)cc2)cc1.[Br-]` the Lethality (Mus musculus [2]) was 80%, the IC50 (Oryctolagus cuniculus [1]) was 600 nM and the Dead/total (Mus musculus [15]) was 8.
